From ChEMBL document CHEMBL5058577, “EUbOPEN Chemogenomics Library 2 (Multiplex)” (2022)

Test system: HEK-293T
Experiment: Multiplex assay against HEK293T
Format: toxicity, cell-based
Conditions: human
In short: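 Hoechst33342, BioTracker Green Microtubule Cytoskeleton Dye, MitoTracker Red and Annexin V Alexa Fluor 680 were added to live cells at seeding, and imaging on a CQ1 microscope at 37°C and 5% CO2 followed compound addition. Gating by CellPathfinder machine learning separated cells into Hoechst high-intensity objects or normal cells, then normal cells into healthy, pyknosed or fragmented nuclei, then pyknosed cells into mitotic or apoptotic. Per cents of healthy-nucleus cells are reported for the tubulin, mitochondrial-mass and membrane-permeability phenotypes.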

[1] = 12 h, 1 µM, compound concentration 1 uM, replicate 1
[2] = 12 h, 1 µM, compound concentration 1 uM, replicate 2
[3] = 12 h, 10 µM, compound concentration 10 uM, replicate 1
[4] = 12 h, 10 µM, compound concentration 10 uM, replicate 2
[5] = 24 h, 1 µM, compound concentration 1 uM, replicate 1
[6] = 24 h, 1 µM, compound concentration 1 uM, replicate 2
[7] = 24 h, 10 µM, compound concentration 10 uM, replicate 1
[8] = 24 h, 10 µM, compound concentration 10 uM, replicate 2
[9] = 48 h, 1 µM, compound concentration 1 uM, replicate 1
[10] = 48 h, 1 µM, compound concentration 1 uM, replicate 2
[11] = 48 h, 10 µM, compound concentration 10 uM, replicate 1
[12] = 48 h, 10 µM, compound concentration 10 uM, replicate 2

Compound: CC(C)(O)C(=O)N1CCN(c2ccc(C(F)(F)F)c(C3=C(c4c[nH]c5ccccc45)C(=O)NC3=O)c2)CC1
- Population Apoptotic (%) [1]: 33%
- Population Fragmented Nuclei (%) [1]: 4%
- Population Healthy Nuclei (%) [1]: 78%
- Population Hoechst High Intensity Objects (%) [1]: 8%
- Population Membrane Permeable-Phenotype (%) [1]: 0%
- Population Mitochondria Different-Phenotype (%) [1]: 43%
- Population Mitotic Cells (%) [1]: 66%
- Population Normal (%) [1]: 91%
- Population Pyknosed Nuclei (%) [1]: 16%
- Population Tubulin-Different-Phenotype (%) [1]: 28%
- Total Cell Count [1]: 381
- Population Apoptotic (%) [2]: 46%
- Population Fragmented Nuclei (%) [2]: 5%
- Population Healthy Nuclei (%) [2]: 76%
- Population Hoechst High Intensity Objects (%) [2]: 7%
- Population Mitochondria Different-Phenotype (%) [2]: 58%
- Population Mitotic Cells (%) [2]: 53%
- Population Normal (%) [2]: 92%
- Population Pyknosed Nuclei (%) [2]: 17%
- Population Tubulin-Different-Phenotype (%) [2]: 30%
- Total Cell Count [2]: 293
- Population Apoptotic (%) [3]: 51%
- Population Fragmented Nuclei (%) [3]: 4%
- Population Healthy Nuclei (%) [3]: 74%
- Population Hoechst High Intensity Objects (%) [3]: 10%
- Population Membrane Permeable-Phenotype (%) [3]: 0%
- Population Mitochondria Different-Phenotype (%) [3]: 61%
- Population Mitotic Cells (%) [3]: 48%
- Population Normal (%) [3]: 89%
- Population Pyknosed Nuclei (%) [3]: 20%
- Population Tubulin-Different-Phenotype (%) [3]: 62%
- Total Cell Count [3]: 338
- Population Apoptotic (%) [4]: 72%
- Population Fragmented Nuclei (%) [4]: 3%
- Population Healthy Nuclei (%) [4]: 75%
- Population Hoechst High Intensity Objects (%) [4]: 7%
- Population Mitochondria Different-Phenotype (%) [4]: 90%
- Population Mitotic Cells (%) [4]: 27%
- Population Normal (%) [4]: 92%
- Population Pyknosed Nuclei (%) [4]: 21%
- Population Tubulin-Different-Phenotype (%) [4]: 63%
- Total Cell Count [4]: 203
- Population Apoptotic (%) [5]: 33%
- Population Fragmented Nuclei (%) [5]: 8%
- Population Healthy Nuclei (%) [5]: 74%
- Population Hoechst High Intensity Objects (%) [5]: 5%
- Population Membrane Permeable-Phenotype (%) [5]: 0%
- Population Mitochondria Different-Phenotype (%) [5]: 32%
- Population Mitotic Cells (%) [5]: 66%
- Population Normal (%) [5]: 94%
- Population Pyknosed Nuclei (%) [5]: 17%
- Population Tubulin-Different-Phenotype (%) [5]: 19%
- Total Cell Count [5]: 469
- Population Apoptotic (%) [6]: 29%
- Population Fragmented Nuclei (%) [6]: 5%
- Population Healthy Nuclei (%) [6]: 79%
- Population Mitochondria Different-Phenotype (%) [6]: 48%
- Population Mitotic Cells (%) [6]: 70%
- Population Pyknosed Nuclei (%) [6]: 14%
- Total Cell Count [6]: 335
- Population Apoptotic (%) [7]: 45%
- Population Fragmented Nuclei (%) [7]: 6%
- Population Healthy Nuclei (%) [7]: 71%
- Population Hoechst High Intensity Objects (%) [7]: 4%
- Population Membrane Permeable-Phenotype (%) [7]: 1%
- Population Mitochondria Different-Phenotype (%) [7]: 48%
- Population Mitotic Cells (%) [7]: 54%
- Population Normal (%) [7]: 95%
- Population Pyknosed Nuclei (%) [7]: 22%
- Population Tubulin-Different-Phenotype (%) [7]: 43%
- Total Cell Count [7]: 387
- Population Apoptotic (%) [8]: 66%
- Population Fragmented Nuclei (%) [8]: 2%
- Population Hoechst High Intensity Objects (%) [8]: 7%
- Population Membrane Permeable-Phenotype (%) [8]: 0%
- Population Mitochondria Different-Phenotype (%) [8]: 84%
- Population Mitotic Cells (%) [8]: 34%
- Population Normal (%) [8]: 92%
- Population Pyknosed Nuclei (%) [8]: 25%
- Population Tubulin-Different-Phenotype (%) [8]: 60%
- Total Cell Count [8]: 212
- Population Apoptotic (%) [9]: 25%
- Population Fragmented Nuclei (%) [9]: 9%
- Population Healthy Nuclei (%) [9]: 79%
- Population Hoechst High Intensity Objects (%) [9]: 2%
- Population Membrane Permeable-Phenotype (%) [9]: 0%
- Population Mitochondria Different-Phenotype (%) [9]: 21%
- Population Mitotic Cells (%) [9]: 74%
- Population Normal (%) [9]: 97%
- Population Pyknosed Nuclei (%) [9]: 10%
- Population Tubulin-Different-Phenotype (%) [9]: 14%
- Total Cell Count [9]: 780
- Population Apoptotic (%) [10]: 27%
- Population Fragmented Nuclei (%) [10]: 10%
- Population Hoechst High Intensity Objects (%) [10]: 5%
- Population Mitochondria Different-Phenotype (%) [10]: 29%
- Population Mitotic Cells (%) [10]: 72%
- Population Normal (%) [10]: 94%
- Population Tubulin-Different-Phenotype (%) [10]: 15%
- Total Cell Count [10]: 571
- Population Apoptotic (%) [11]: 54%
- Population Fragmented Nuclei (%) [11]: 8%
- Population Healthy Nuclei (%) [11]: 71%
- Population Hoechst High Intensity Objects (%) [11]: 8%
- Population Membrane Permeable-Phenotype (%) [11]: 0%
- Population Mitochondria Different-Phenotype (%) [11]: 53%
- Population Mitotic Cells (%) [11]: 45%
- Population Normal (%) [11]: 91%
- Population Pyknosed Nuclei (%) [11]: 19%
- Population Tubulin-Different-Phenotype (%) [11]: 25%
- Total Cell Count [11]: 467
- Population Apoptotic (%) [12]: 78%
- Population Fragmented Nuclei (%) [12]: 9%
- Population Mitochondria Different-Phenotype (%) [12]: 71%
- Population Mitotic Cells (%) [12]: 21%
- Population Tubulin-Different-Phenotype (%) [12]: 40%
- Total Cell Count [12]: 227
